# Assay results from ChEMBL document CHEMBL2331489, “Novel cinnoline-based inhibitors of LRRK2 kinase activity” (Bioorg Med Chem Lett, 2013).
# The source made the active and inactive calls. The rule behind the calls is not given here.
# Assays:
# [1] = biological target: Serine/threonine-protein kinase 16 (Homo sapiens) (UniProt O75716); assay: Inhibition of STK16 (unknown origin) at 10 uM relative to control
# [2] = biological target: RAF proto-oncogene serine/threonine-protein kinase (Homo sapiens) (UniProt P04049); assay: Inhibition of RAF1 (unknown origin) at 10 uM relative to control
# [3] = biological target: T1, Mitogen-activated protein kinase kinase kinase 7 (Homo sapiens) (UniProt O43318); assay: Inhibition of MAP3K7 (unknown origin) at 10 uM relative to control
# T1 sequence (whole entry): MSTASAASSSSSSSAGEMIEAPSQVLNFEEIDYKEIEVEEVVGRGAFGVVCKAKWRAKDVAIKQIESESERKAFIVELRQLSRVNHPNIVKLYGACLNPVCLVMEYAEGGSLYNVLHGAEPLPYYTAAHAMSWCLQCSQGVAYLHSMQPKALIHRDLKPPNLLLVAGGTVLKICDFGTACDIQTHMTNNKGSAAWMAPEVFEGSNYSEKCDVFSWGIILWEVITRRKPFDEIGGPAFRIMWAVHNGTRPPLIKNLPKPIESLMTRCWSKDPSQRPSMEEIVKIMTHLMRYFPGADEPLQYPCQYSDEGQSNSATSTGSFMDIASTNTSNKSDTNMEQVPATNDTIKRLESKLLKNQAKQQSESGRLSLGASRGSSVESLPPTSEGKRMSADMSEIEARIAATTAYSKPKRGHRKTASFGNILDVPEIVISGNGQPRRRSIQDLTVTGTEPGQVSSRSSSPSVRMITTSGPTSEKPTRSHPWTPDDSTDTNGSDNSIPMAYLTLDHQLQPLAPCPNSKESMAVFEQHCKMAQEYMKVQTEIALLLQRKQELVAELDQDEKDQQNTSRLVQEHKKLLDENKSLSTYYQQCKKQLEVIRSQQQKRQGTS
# [4] = biological target: Tyrosine-protein kinase Lck (Homo sapiens) (UniProt P06239); assay: Inhibition of LCK (unknown origin) at 10 uM relative to control
# [5] = biological target: Receptor-type tyrosine-protein kinase FLT3 (Homo sapiens) (UniProt P36888); assay: Inhibition of FLT3 (unknown origin) at 10 uM relative to control
# [6] = biological target: Receptor tyrosine-protein kinase erbB-4 (Homo sapiens) (UniProt Q15303); assay: Inhibition of ERBB4 (unknown origin) at 10 uM relative to control
# [7] = biological target: Dual specificity tyrosine-phosphorylation-regulated kinase 1B (Homo sapiens) (UniProt Q9Y463); assay: Inhibition of DYRK1B (unknown origin) at 10 uM relative to control
# [8] = biological target: T2, Leucine-rich repeat serine/threonine-protein kinase 2 (Homo sapiens, UniProt Q5S007, G2019S); assay: Inhibition of LRRK2 G2019S mutant (unknown origin) transfected in HEK293 cells assessed as inhibition of S935 phosphorylation; type: cell-based
# [9] = biological target: T2, Leucine-rich repeat serine/threonine-protein kinase 2; assay: Inhibition of GST-tagged LRRK2 G2019S mutant (970 to 2527 amino acid residues) (unknown origin) assessed as inhibition of biotinylated-LRRKtide phosphorylation by HTRF assay in presence of ATP
# [10] = biological target: Leucine-rich repeat serine/threonine-protein kinase 2 (Homo sapiens, UniProt Q5S007); assay: Inhibition of wild type GST-tagged LRRK2 (970 to 2527 amino acid residues) (unknown origin) assessed as inhibition of biotinylated-LRRKtide phosphorylation by HTRF assay in presence of ATP
# [11] = tested on: Brain; assay: Drug uptake in Mdr1(a/b) knock out and P-gp competent FVB mouse brain at 1 mg/kg, iv at 5 mins; type: ADME, organism-based; parameters: dose 1 mg/kg, route intravenous; settings: in vivo
# Procedure, shortened: (§1)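 FVB mice, both Mdr1a/b (-/-) and P-gp-competent wild-type, were given a single 1 mg/kg IV dose. Brain and plasma concentrations were measured 5 min after dosing. Brain uptake was expressed as the brain-to-plasma concentration ratio (Kp). In vivo P-gp efflux was assessed by comparing the knockout and wild-type strains.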
# [12] = biological target: Platelet-derived growth factor receptor alpha (Homo sapiens, UniProt P16234); assay: Inhibition of PDGFRalpha (unknown origin) by TR-FRET assay in presence of ATP
# [13] = biological target: Macrophage colony-stimulating factor 1 receptor (Homo sapiens, UniProt P07333); assay: Inhibition of CSF1R (unknown origin) by TR-FRET assay in presence of ATP
# [14] = biological target: ATP-dependent translocase ABCB1 (Homo sapiens, UniProt P08183); assay: Inhibition of MDR1 (unknown origin) transfected in MDCK cells; type: cell-based
# [15] = tested on: Mus musculus; assay: Inhibition of P-gp in Mdr1(a/b) knock out and P-gp competent FVB mouse at 1 mg/kg, iv; type: functional, organism-based; parameters: dose 1 mg/kg; procedure, shortened: as §1
# [16] = Ratio of drug level in brain to plasma in Mdr1(a/b) knock out and P-gp competent FVB mouse at 1 mg/kg, iv at 5 mins; type: ADME, organism-based; parameters: dose 1 mg/kg, route intravenous; settings: read-out: BPR; procedure, shortened: as §1
# Chain of Tyrosine-protein kinase Lck (Homo sapiens) (P06239 2-509 limits assumed): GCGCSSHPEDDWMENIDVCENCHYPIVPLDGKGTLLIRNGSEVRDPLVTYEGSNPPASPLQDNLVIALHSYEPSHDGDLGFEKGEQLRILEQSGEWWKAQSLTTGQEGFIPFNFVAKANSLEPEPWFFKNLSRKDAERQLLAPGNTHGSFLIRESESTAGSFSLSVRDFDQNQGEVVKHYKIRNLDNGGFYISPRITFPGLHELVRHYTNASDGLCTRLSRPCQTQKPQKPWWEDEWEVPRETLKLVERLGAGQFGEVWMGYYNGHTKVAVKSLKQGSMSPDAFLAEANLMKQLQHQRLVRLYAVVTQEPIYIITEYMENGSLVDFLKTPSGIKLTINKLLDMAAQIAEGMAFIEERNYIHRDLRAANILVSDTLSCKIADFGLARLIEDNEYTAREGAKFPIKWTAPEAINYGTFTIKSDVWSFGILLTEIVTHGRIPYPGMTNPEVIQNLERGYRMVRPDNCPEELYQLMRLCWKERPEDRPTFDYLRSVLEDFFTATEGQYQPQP
# Chain of Macrophage colony-stimulating factor 1 receptor (P07333 whole entry): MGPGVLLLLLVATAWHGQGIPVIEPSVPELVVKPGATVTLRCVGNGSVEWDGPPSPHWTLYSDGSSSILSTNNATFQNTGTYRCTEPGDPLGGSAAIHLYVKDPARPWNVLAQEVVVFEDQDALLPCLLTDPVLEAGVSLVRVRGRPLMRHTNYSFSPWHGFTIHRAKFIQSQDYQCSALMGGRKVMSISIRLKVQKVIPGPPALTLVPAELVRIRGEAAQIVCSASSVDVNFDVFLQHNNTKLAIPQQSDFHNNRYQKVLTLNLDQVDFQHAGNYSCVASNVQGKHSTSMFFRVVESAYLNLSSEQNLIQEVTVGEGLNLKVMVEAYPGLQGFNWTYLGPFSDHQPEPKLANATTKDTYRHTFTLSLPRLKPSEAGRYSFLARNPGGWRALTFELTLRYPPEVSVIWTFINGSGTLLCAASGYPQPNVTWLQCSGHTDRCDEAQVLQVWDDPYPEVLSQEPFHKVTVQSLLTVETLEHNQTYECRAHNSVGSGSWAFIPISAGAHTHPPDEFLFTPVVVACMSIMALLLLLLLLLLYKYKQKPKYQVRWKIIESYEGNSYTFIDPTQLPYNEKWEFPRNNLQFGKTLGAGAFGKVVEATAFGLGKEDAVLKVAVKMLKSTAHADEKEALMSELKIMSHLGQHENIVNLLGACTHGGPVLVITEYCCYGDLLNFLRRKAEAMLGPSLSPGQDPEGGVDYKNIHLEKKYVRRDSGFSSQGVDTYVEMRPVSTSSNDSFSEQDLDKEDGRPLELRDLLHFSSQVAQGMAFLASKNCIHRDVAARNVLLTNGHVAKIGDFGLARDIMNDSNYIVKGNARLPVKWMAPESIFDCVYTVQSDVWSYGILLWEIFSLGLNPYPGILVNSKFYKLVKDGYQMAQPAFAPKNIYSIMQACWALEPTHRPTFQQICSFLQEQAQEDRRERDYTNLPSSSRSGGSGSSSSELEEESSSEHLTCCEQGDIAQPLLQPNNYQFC
# Chain of Dual specificity tyrosine-phosphorylation-regulated kinase 1B (Homo sapiens) (Q9Y463 whole entry, looked up): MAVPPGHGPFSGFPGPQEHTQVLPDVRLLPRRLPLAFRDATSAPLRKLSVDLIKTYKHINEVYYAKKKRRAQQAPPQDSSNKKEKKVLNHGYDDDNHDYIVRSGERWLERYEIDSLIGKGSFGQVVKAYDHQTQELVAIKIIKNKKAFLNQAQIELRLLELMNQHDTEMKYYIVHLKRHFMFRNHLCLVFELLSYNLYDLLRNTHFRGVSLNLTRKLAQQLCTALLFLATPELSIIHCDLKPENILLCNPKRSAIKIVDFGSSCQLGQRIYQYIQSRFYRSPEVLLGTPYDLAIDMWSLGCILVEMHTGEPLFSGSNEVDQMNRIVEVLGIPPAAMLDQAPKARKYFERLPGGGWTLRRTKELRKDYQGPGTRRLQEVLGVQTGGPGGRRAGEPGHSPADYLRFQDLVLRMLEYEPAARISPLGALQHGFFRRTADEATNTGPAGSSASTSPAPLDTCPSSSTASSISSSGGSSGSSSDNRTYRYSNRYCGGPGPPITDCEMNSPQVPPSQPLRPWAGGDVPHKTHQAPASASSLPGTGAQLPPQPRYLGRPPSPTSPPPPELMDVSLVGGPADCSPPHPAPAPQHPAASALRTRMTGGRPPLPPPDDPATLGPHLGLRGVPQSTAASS
# Chain of Leucine-rich repeat serine/threonine-protein kinase 2 (Homo sapiens, UniProt Q5S007) (Q5S007 whole entry, the tested form may be a part): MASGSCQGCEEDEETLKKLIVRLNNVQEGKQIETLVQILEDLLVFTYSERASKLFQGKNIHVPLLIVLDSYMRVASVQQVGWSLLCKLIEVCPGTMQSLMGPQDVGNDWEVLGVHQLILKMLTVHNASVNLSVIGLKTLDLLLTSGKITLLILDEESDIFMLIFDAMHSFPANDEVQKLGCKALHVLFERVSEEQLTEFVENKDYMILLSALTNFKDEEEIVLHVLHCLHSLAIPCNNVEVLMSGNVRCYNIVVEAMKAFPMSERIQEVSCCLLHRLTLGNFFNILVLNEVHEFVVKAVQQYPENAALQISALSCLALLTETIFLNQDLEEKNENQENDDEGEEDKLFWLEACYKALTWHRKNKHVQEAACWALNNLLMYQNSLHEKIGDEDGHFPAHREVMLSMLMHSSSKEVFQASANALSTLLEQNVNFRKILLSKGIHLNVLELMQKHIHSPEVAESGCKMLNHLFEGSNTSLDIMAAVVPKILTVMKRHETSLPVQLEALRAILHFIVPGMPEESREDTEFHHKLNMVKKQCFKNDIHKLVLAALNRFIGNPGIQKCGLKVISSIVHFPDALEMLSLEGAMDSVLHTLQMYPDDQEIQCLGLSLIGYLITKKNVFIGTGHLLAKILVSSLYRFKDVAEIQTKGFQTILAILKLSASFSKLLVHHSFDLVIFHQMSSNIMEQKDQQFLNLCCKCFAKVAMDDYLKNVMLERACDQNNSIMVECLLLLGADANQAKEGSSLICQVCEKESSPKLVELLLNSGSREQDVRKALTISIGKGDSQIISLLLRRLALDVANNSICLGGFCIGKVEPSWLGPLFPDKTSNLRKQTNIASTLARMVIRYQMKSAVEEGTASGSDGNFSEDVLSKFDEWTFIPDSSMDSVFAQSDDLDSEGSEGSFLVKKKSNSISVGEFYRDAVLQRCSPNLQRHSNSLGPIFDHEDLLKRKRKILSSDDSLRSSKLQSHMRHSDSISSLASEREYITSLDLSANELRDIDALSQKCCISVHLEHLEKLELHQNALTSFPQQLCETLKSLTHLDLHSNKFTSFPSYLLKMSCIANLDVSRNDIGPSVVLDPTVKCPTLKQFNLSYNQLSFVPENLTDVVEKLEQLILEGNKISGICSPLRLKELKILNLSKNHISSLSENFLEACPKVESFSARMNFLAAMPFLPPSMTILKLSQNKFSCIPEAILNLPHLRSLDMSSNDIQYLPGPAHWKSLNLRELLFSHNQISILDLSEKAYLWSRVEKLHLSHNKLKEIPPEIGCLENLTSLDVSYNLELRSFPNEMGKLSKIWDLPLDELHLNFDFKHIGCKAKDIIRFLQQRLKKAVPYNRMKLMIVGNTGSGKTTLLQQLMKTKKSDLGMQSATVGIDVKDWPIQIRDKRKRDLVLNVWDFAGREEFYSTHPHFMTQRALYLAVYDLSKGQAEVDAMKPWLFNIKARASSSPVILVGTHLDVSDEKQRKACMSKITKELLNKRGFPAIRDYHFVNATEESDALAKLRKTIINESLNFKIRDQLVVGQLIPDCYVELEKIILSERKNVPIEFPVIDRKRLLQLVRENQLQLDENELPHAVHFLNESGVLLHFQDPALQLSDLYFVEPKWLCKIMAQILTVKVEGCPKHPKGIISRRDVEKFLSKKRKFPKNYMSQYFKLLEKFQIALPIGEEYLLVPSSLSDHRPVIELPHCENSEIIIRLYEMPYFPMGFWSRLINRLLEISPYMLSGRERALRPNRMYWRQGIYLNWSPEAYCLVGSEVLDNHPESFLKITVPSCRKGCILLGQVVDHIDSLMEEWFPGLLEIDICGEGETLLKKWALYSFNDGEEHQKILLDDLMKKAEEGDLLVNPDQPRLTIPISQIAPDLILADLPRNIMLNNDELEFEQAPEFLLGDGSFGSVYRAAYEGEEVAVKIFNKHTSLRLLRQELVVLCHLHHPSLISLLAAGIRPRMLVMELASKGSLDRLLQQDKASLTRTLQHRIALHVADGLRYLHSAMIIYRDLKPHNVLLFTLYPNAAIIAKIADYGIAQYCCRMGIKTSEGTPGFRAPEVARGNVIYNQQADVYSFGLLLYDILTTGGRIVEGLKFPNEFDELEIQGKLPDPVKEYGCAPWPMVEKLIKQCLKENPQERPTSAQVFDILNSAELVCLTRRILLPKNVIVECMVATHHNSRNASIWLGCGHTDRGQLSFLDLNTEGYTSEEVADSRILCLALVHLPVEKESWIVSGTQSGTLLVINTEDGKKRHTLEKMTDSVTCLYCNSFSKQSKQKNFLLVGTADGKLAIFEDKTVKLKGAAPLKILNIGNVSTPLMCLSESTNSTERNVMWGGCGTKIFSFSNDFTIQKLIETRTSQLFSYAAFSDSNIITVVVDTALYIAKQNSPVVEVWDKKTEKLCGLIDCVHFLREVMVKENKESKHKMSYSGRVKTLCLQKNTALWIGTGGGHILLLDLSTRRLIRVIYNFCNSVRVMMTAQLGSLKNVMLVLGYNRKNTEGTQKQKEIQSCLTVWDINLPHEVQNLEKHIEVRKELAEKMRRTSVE
# Chain of Serine/threonine-protein kinase 16 (Homo sapiens) (O75716 whole entry): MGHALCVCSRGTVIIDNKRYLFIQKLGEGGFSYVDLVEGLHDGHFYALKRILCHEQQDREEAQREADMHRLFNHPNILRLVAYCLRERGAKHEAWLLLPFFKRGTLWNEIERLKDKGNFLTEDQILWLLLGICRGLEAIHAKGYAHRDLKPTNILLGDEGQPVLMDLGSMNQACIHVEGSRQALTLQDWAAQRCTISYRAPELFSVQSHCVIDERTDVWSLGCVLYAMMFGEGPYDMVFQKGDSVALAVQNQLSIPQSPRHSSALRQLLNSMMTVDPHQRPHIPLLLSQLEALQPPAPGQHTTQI
# T2 sequence (Q5S007 whole entry G2019S, the tested form may be a part): as the sequence (Q5S007 whole entry, the tested form may be a part) above, with G2019S counted along it
inhibition [1],inhibition [2],inhibition [3],inhibition [4],inhibition [5],inhibition [6],inhibition [7],EC50 [8],IC50 [9],IC50 [10],Drug uptake [11],IC50 [12],IC50 [13],inhibition (INH) [14],Kp at 5 min [16],SMILES,inhibition [15]
84%,88%,97%,94%,101%,38%,97%,109 nM,5 nM,1 nM,–,–,–,–,–,CC(C)Nc1c(C(N)=O)nnc2ccc(-c3cn[nH]c3)cc12,–
40%,27%,67%,75%,99%,15%,7%,–,12 nM,9 nM,Active,22 nM,54 nM,Active,11.4,CC(C)Nc1c(C(N)=O)nnc2cc(N3CCOCC3)ccc12,Active
84%,93%,84%,90%,102%,21%,97%,–,66 nM,–,–,–,–,–,–,CC(C)Nc1c(C(N)=O)nnc2ccc(-c3ccncc3)cc12,–
85%,61%,102%,85%,96%,22%,44%,–,–,–,–,–,–,–,–,CC(C)Nc1c(C(N)=O)nnc2cc(-c3ccncc3)ccc12,–
44%,38%,66%,35%,72%,4%,20%,–,19 nM,–,Active,127 nM,< 40 nM,Active,0.76,CS(=O)(=O)c1ccc(-c2ccc3c(NC4CCC4)c(C(N)=O)nnc3c2)cc1,Active
39%,17%,89%,31%,75%,11%,9%,–,–,35 nM,–,–,–,–,–,CC(C)Nc1c(C(N)=O)cnc2cc(-c3ccc(S(C)(=O)=O)cc3)ccc12,–
–,21%,39%,81%,80%,12%,3%,70 nM,7 nM,1 nM,–,22 nM,17 nM,–,–,C[C@@H](Nc1c(C(N)=O)nnc2cc(-c3ccc(S(C)(=O)=O)cc3)ccc12)C1CC1,–
